Screens: PubChem, several laboratories
An excerpt weighted towards active compounds, which were near 3.3% of everything screened.
ABCB1 block = human ABCB1 inhibition, ABCG2 as counter-screen | inhibition, % at 6.6 µM | actives 0.067% (n = 190,000) | CCRF-Adr cells, JC-1 efflux, flow cytometry | P08183; in the data active means inhibition above about 40%;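 further: 0% = vehicle and 100% = reference inhibitor; higher value means more JC-1 retained so stronger ABCB1 efflux block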
ROMK mod = modulates human ROMK potassium channel activity | Tet-inducible ROMK, thallium flux fluorescence; actives lie on both sides | B-score at 10 µM | actives 2% (n = 130,000) | AID 1918;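 active means signal ratio slope over the read window, or its plate-corrected B-score, at least 3 SD from the plate mean, either direction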;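 further: B-score of the F/F0 ratio slope over 7 to 12 s after thallium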
ABCG2 block = inhibitors of human ABCG2 transporter, ABCB1 counter-screen; Q9UNQ0; IgMXP3 cells, JC-1 efflux, flow cytometry; inhibition, % at 6.6 µM; actives 0.1% (n = 190,000); AID 1325;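 active means inhibition above 80%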;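 further: 0% = DMSO and 100% = nicardipine control wells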
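Times: 10 min at 25 °C | Test system: Two drug-resistant human cell lines, ABCG2 and ABCB1 | Quantity: 3 million cells/mL final, two lines in 1:1 ratio | Signal: Flow cytometry, 530 nm JC-1 signal | Dosing: Compound at 6.6 µM | Controls: Nicardipine and DMSO wells | Reagent: JC-1 as fluorescent efflux pump substrate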
KCC2 mod = KCC2 (human) Cl- transport modulation | KCC2 cells, thallium flux FluoZin-2 fluorescence | B-score of Tl+ flux slope (higher = more flux/activation; lower = inhibition) at 10 µM | actives 2.2% (n = 190,000) | AID 1456;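 active means thallium flux slope and its plate-corrected score both differing from the plate sample mean at a set confidence after two filtering rounds, in either direction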;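 further: slope of fluorescence scaled to starting intensity during 10 to 20 s after thallium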
PMI act satM6P = PMI (human) activation, high substrate; actives 0.34% (n = 190,000); coupled PMI enzyme assay, resazurin fluorescence, 20 min; hits give high values; 1 = untreated enzyme, 0 = substrate-free blank; activation factor at 20 µM;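 active means activation factor of 2 or more at 20 µM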
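Material: human phosphomannose isomerase with PGI, G6PDH, diaphorase coupling enzymes; amount: PMI at 15 ng/mL final; also added: Mannose-6-phosphate 1.0 mM (near-saturating) plus 0.22 mM NADP+; incubation: enzyme reaction with compound 20 min at room temperature; signal: resorufin fluorescence (Ex 544/Em 590 nm) from resazurin via diaphorase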
PMI act = activators of human phosphomannose isomerase; purified human PMI, coupled resazurin fluorescence, 20 min; hits give high values; 1 = vehicle control, 0 substrate-free wells; activation factor at 20 µM; actives 0.005% (n = 190,000); P34949;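 active means activation factor of 2 or more at 20 µM, relative to plate controls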
Active calls of the source: *; / = not tested or not shown.

SMILES	ABCB1 block	ROMK mod	ABCG2 block	KCC2 mod	PMI act satM6P	PMI act
CCN(CC)C(=O)C1CCN(Cc2cccc(OCc3ccccc3)c2)CC1	1.6	-3.13*	3.0	-0.277	1.1	1
CCCCOc1ccc(-c2nc(/C=N/c3nccs3)c(O)o2)cc1	-0.3	/	-0.9	2.21	1	1.1
OCCNC(=S)NCCc1ccccc1	-0.1	0.0522	-0.1	-1.04	1.1	1.1
CCOC(=O)C(=O)NNc1cccc(C)c1C	0.3	1.07	-1.3	-0.0969	2.2*	1.6
Nc1ccc(/C=C/C(=O)c2cccs2)cc1	-0.5	-6.04*	-1.0	-7.43*	1	1
O=C1c2ccccc2C(=O)N1CCCCN(C(=O)c1cccc([N+](=O)[O-])c1)c1ccc(Cl)cc1	0.5	/	0.1	-0.243	1.1	1.1
Cc1ccc2nc(NC(=O)c3cccs3)sc2c1	-0.5	1.63	10.5	1.44	1	1.1
Cc1ccc(SCc2cc(=O)[nH]c(Nc3nc(C)c4ccc(C)cc4n3)n2)cc1	0.8	-0.0464	4.7	-0.0672	2*	1.5
Fc1ccc(C(c2nnnn2Cc2cccs2)N2CCN(C3CCCCC3)CC2)cc1 (centres undefined)	1.0	-5.75*	1.1	0.291	1	1
O=C(N/N=C/c1ccc([N+](=O)[O-])o1)C1CC1	0.0	-1.23	2.8	-0.282	0.7	1.1
Cc1cccc(NC(=S)NC(=O)c2ccco2)n1	-0.3	/	-3.4	28*	0.9	0.9
O=C(CSc1n[nH]c(-c2ccccc2F)n1)NCC(=O)Nc1ccc(F)c(F)c1F	0.7	-1.39	2.2	0.49	1	1
CCSc1oc(-c2cccs2)nc1S(=O)(=O)c1ccccc1	0.5	/	2.9	1.9	2*	1.7
CCOc1ccc(N2C(=O)CC(Sc3nc4ccc(OCC)cc4s3)C2=O)cc1 (centres undefined)	/	/	/	0.789	/	/
CCOC(=O)C1=C(O)c2ccccc2C(=O)/C1=C\c1ccc(C)cc1	1.5	/	8.3	3.33*	0.9	1.3
COC(=O)C1=C(C)N(c2cc(Cl)cc(Cl)c2)C(=O)C1	0.0	/	-0.2	/	1.5	1.5
Nc1[nH]nc2nc3ccccc3cc12	-0.7	0.664	-0.5	0.58	2.2*	1.5
CC1CCN(c2c(NCC3CCC(C(=O)NCCCc4ccccc4)CC3)c(=O)c2=O)CC1 (centres undefined)	/	/	/	-0.775	/	/
COc1cc(NC(=O)c2ccco2)c(OC)cc1NC(=O)CCC(=O)Nc1cc(C)ccc1C	2.0	0.383	6.5	0.409	0.9	1
CCOC(=O)C1=C(C)N(C2CCCCC2)C(=O)C1	1.2	0.749	4.2	/	0.9	1
COc1ccc(CNC(=O)CCc2c(C)nc3ncnn3c2C)cc1	0.0	1	-6.8	/	1	1
CCOC(=O)c1c(NC(=S)NCCc2ccccc2)sc2c1CC(C(C)C)OC2 (centres undefined)	-0.4	/	-1.0	8.93*	0.9	0.9
CCNC(=O)COC(=O)c1cccc(Br)c1	/	/	/	-0.0141	/	/
CC1C/C(=C/c2ccccn2)C(=O)/C(=C/c2ccccn2)C1 (centres undefined)	0.1	-4.69*	2.2	0.242	0.9	1.1
CCOc1ccc2ccccc2c1/C=N/n1cncn1	0.3	-0.0885	1.9	/	0.9	0.8
SMILES	ABCB1 block	ROMK mod	ABCG2 block	KCC2 mod	PMI act satM6P	PMI act
CN(CCC#N)C(=S)NC(=O)c1ccc(S(=O)(=O)N2CCOCC2)cc1	-0.8	-0.108	-1.9	0.461	1	1.1
COc1ccc(C/C(C)=N/NC(=S)Nc2ccccc2)cc1	-0.1	0.000542	-1.8	31.9*	0.8	0.7
CC1=C(C(=O)Nc2ccccc2C)C2(CCCCC2)C(C(N)=O)C(=S)N1 (centres undefined)	1.2	-0.0676	0.0	0.934	2*	1.5
O=C(O)c1nn(-c2ccccc2)ccc1=O	0.5	0.464	2.3	-0.602	1	1
CN(C)CCCN=C(NO)c1ccc(Cl)cc1Cl	/	0.169	/	0.412	/	/
COc1ccc(C(=O)NC(C)c2nnc(SCC(=O)Nc3nc4ccccc4s3)n2C)cc1 (centres undefined)	1.3	0.108	9.1	-4.63*	1	0.9
O=C(OCn1ncc(Br)c(Br)c1=O)c1ccc(F)cc1	0.8	-3.47*	0.6	-4.68*	1	0.9
Cn1ncc2cc(NC(=S)NC(=O)c3ccccc3)ccc21	0.6	/	4.5	4.2*	0.9	0.8
CC(=O)NNc1nc(-c2ccccc2)cs1	-0.6	-0.622	-0.7	0.424	2.4*	1.7
CC(C)(C)c1ccc(/C=N/Nc2cccc(C(=O)O)c2)cc1	0.1	-0.179	1.7	-0.161	2*	1.7
C=CS(=O)(=O)c1sc(Cl)c(N2CCOCC2)c1[N+](=O)[O-]	-0.5	-8.57*	-1.0	-3.64*	1.4	1.1
C/C(=N/OC(=O)c1ccccc1)c1oc(C)nc1C	/	/	/	-1.6	/	/
Cc1ccc(NC(=O)C(=O)NNC(=O)c2cccs2)cc1	0.1	2.94*	0.8	42.7*	1	1
O=C(/C=C/c1ccccc1[N+](=O)[O-])Nc1ccccc1	0.7	0.0891	11.5	-0.0581	0.8	0.9
NC(=O)c1ccc2c(c1)OCCO2	0.6	0.0246	2.1	-3.19*	0.9	1
CCCCOn1c(C)c(C(=O)OCC)c2c3nonc3ccc21	/	/	/	-3.54*	/	/
Cn1c(=O)[nH]c(=O)c2c1nc(Br)n2C/C=N/Nc1ccccc1	-1.0	1.23	5.0	-0.25	3*	2*
Cc1occc1C(=O)NC(C)CCc1ccccc1 (centres undefined)	1.4	0.797	4.5	-0.52	1.1	1.1
CC(C)(C)n1ncc2c(=O)n(CC(=O)NCc3ccccc3)cnc21	0.0	4.2*	0.1	0.0837	0.9	0.9
O=C(NCc1ccccc1)N1CCN(c2ccc(Cl)c(Cl)c2)CC1	0.9	-0.832	9.2	0.136	1	1
CCOc1cccc2sc(Cl)nc12	1.1	/	5.7	0.22	1	1
COc1cc2c(cc1NC(=S)Nc1cccc3ccccc13)oc1ccccc12	0.3	1.44*	3.2	-0.0292	0.9	0.6
COCCn1c(-c2ccc(OC)cc2)nc2ccccc21	-1.6	-0.126	32.5	/	1.1	1
Cc1cc(O)c(/C=N/Nc2cccc(Cl)c2)c(=O)o1	0.1	0.183	0.4	-0.79	2.5*	1.5
O=C1CCN(C(=O)Nc2ccccc2Cl)N1	1.0	/	9.8	0.118	2.2*	1.4
